Data set [1] relates to Mus musculus. In words: Effect on brain lesion measured 24 hour after permanent MCA occlusion in mice upon four i.p. doses of 10 mg/kg (n=9). It counts as functional. The following applies: route intraperitoneal. In outline: (§1)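 Male NMRI mice (23–30 g) under Avertin anesthesia (240 mg/kg ip), rectal temperature held at 37 ± 0.5 °C during surgery, underwent permanent MCA occlusion. Four ip injections in 10% cremophor EL were given 1 h before and 0, 1 and 2 h after occlusion. At 24 h, infarct volume was measured by TTC staining (Cavalieri principle). Results are mean ± SD versus vehicle, ANOVA with Dunnett test.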

For data set [2], the target named is Glutamate receptor ionotropic, AMPA (Rattus norvegicus, UniProt P19490+P19491+P19492+P19493). In words: In vitro inhibition of AMPA receptor mediated currents in primary cultured rat fetal hippocampal neurons. It counts as tissue-based, Hippocampus. In outline:
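Whole-cell patch clamp at −60 mV on hippocampal neurons from E19 Wistar rat fetuses, cultured 6–14 days (cytosine-arabinoside from day 6). Inward currents were evoked by bath-perfused kainate in pH 7.4 HEPES medium with CsCl pipet solution. Antagonist was bath-applied after 90 s preincubation in 0.3% DMSO final. Currents were normalized to the no-antagonist value, 5–6 cells per point, and the logistic fit gave IC50.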

For data set [3], the system named is Mus musculus. In words: Effect on brain lesion measured 24 hr after permanent MCA occlusion in mice upon four i.p. doses of 30 mg/kg (n=8). It counts as functional. As to conditions: route intraperitoneal. In outline:
as §1

Data set [4] concerns Mus musculus. Put plainly: Effect on brain lesion measured 24 hour after permanent MCA occlusion in mice upon three i.p. doses of 30 mg/kg (n=12). The class given is functional. The following applies: route intraperitoneal. In outline:
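Reference paradigm in male NMRI mice with permanent MCA occlusion, anesthetized with Avertin (240 mg/kg ip). Three ip injections of 30 mg/kg in physiological saline at 60, 70 and 85 min after occlusion (table footnote says 80 min). Infarct volume was measured at 24 h by TTC staining and Cavalieri calculation. Results are mean ± SD versus saline vehicle, ANOVA/Dunnett.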

In data set [5] the test system is Rattus norvegicus. Put plainly: Effect on total cerebral infarct volume measured 24 hour after permanent MCA occlusion in rat at a dose of 3 mg/kg (n=6). It counts as functional. In outline:
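Male Fischer-344 rats underwent permanent MCA occlusion and received a single ip dose in physiological saline (0.9% NaCl) immediately after occlusion. Rectal temperature was held at 37 ± 0.5 °C during surgery. At 24 h, under Nembutal, brains were TTC-stained and infarct areas measured, with volume by Cavalieri principle. Mean ± SD; ANOVA with Dunnett's test versus vehicle.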

Data set [6] relates to Rattus norvegicus. In words: Effect on total cerebral infarct volume measured 24 hour after permanent MCA occlusion in rat upon four i.p. doses of 10 mg/kg (n=15). The class given is functional. As to conditions: route intraperitoneal. The method, boiled down:
(§2)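 Male Fischer-344 rats with permanent MCA occlusion received four ip injections in 10% cremophor EL at 1, 2, 3 and 4 h after occlusion. Total infarct volume (cortex and striatum) was measured 24 h after occlusion by TTC staining with Cavalieri volume calculation. Results are mean ± SD versus vehicle group, ANOVA followed by Dunnett test.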

The test system of data set [7] is Mus musculus. In words: Effect on brain lesion measured 24 hour after permanent MCA occlusion in mice upon four i.p. doses of 10 mg/kg (n=10). The following applies: route intraperitoneal. The class given is functional. The method, boiled down: as §1
Data set [8] concerns Rattus norvegicus. In words: Plasma clearance was measured after iv injection in rats.
For data set [9], the system named is Rattus norvegicus. In words: Effect on total cerebral infarct volume measured 24 hour after permanent MCA occlusion in rat upon four i.p. doses of 30 mg/kg (n=10). The class given is functional. As to conditions: route intraperitoneal. In outline: as §2
Data set [10] deals with Rattus norvegicus. In words: Effect on total cerebral infarct volume measured 24 hour after permanent MCA occlusion in rat upon four i.p. doses of 3 mg/kg (n=12). The class given is functional. The following applies: route intraperitoneal. The method, boiled down:
as §2

The test system of data set [11] is Rattus norvegicus. Put plainly: Half life was measured after iv injection in rats. The following applies: in vivo.
Data set [12] is described as follows: Volume of distribution was measured. The class given is ADME, organism-based. As to conditions: in vivo; read-out: Volume of distribution. In outline: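 Rats were given 2.5 mg/kg iv. Plasma was sampled at nine time points from 5 min to 7 h, precipitated with acetonitrile (1:5) and quantified by LC/MS/MS against matrix calibration curves with an internal standard, C18 column, water/acetonitrile with 0.1% acetic acid gradient. Volume of distribution was calculated from the concentration–time data.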

`Cc1c(CO)nc2n1N=C(c1ccccc1)c1cc3c(cc1C2)OCO3`: the Brain lesion was found to be 20.6 mm³ in the data set on Mus musculus [1] and 23 mm³ in the data set on Mus musculus [3]. The same molecule registered an IC50 in [2] of 4.6 µM.
Consider `Clc1nc2n(c1Cl)N=C(c1ccccc1)c1cc3c(cc1C2)OCO3`, for which, in data set [2], the IC50 was above 10 µM.
In turn, `NS(=O)(=O)c1cccc2c1c([N+](=O)[O-])cc1nc(O)c(O)nc12` [NBQX] had a Brain lesion with Mus musculus [4] of 18.4 mm³.
Molecule `C[C@]12N[C@H](Cc3ccccc31)c1ccccc12` [DIZOCILPINE] returned a Total infarct volume with Rattus norvegicus [5] of 118 mm.
Turning to `c1ccc(C2=Nn3ccnc3Cc3cc4c(cc32)OCO4)cc1`, the IC50 in [2] is 6.5 µM.
Still for that read-out and setting: with `Cc1nc2n(c1C)N=C(c1ccc(F)cc1)c1cc3c(cc1C2)OCO3` the figure was 10 µM; with `CC1=NN=C(c2ccc(N)cc2)c2cc3c(cc2C1)OCO3` [GYKI-52466], 9 µM.
As to `Cc1nc2n(c1C)N=C(c1ccccc1)c1cc3c(cc1C2)OCO3`, the Total infarct volume in the data set on Rattus norvegicus [6] was 142 mm³; with Rattus norvegicus [9], 132 mm³; in the data set on Rattus norvegicus [10] it was 138 mm³. Also, in the data set on Mus musculus [7], the Brain lesion was found to be 17.1 mm³. For the same molecule, the clearance with Rattus norvegicus [8] is 54 mL/min/kg. This molecule gave an IC50 in data set [2] of 3.4 µM. In the data set with Rattus norvegicus [11], this molecule had a half-life of 1.2 h. In data set [12], the Vd was 2.7 L/kg.
For the molecule `Cc1nc2n(c1C)N=C(c1ccc(Cl)cc1)c1cc3c(cc1C2)OCO3`, the midpoint of inhibition in data set [2], the IC50, lay at 10 µM.
Still for that read-out and setting: the result for `Brc1nc2n(c1Br)N=C(c1ccccc1)c1cc3c(cc1C2)OCO3` reads above 10 µM.
